# Measurements as given in paper PMC2659781 (Drug metabolism and disposition: the biological fate of …, 2008).
# Entries after “also recorded” stand apart in the source; their conditions may differ.
# Key:
# [1] = ref Nakamura et al., 2003, cited from earlier work
# [2] = Aqueous solubility of HET0016 in ddH2O and 15% HPβCD; type: physicochemical
# [3] = 1 hour after intraperitoneal 10 mg/kg dose in lecithin; ref Poloyac et al., 2006; cited from earlier work
# [4] = tested on: 20-HETE formation in brain cortical microsomes; experiment: Ex vivo 20-HETE formation in brain cortical microsomes from treated rats; set-up: species or system rat; settings: 1 mg/kg iv, one hour after dosing, incubated in the absence of inhibitor
# Outline: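 Rats got 1 mg/kg test compound iv or vehicle (n = 6 per group); cortex was taken 1 h post-dose. Microsomes were made by differential centrifugation in pH 7.4 tris/KCl/DTT/EDTA/20% glycerol buffer with PMSF and BHT. 325μg protein was incubated without added inhibitor in 0.12 M potassium phosphate/5mM MgCl2 with 100μM arachidonic acid. NADPH 1mM was added at start and at 30 min; 37°C, 60 min. 20-HETE d6 internal standard, diethyl ether extraction, MS.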
# [5] = tested on: 20-HETE formation in rat brain cortical microsomes; experiment: Inhibition of 20-HETE formation in rat brain cortical microsomes; type: biochemical; settings: for 20-HETE formation rate, % of control incubation: HET0016 48.5 nM, 100 μM arachidonic acid
# [6] = tested on: brain cortical 20-HETE tissue concentrations; experiment: Brain cortical 20-HETE tissue concentration after iv HET0016; type: in vivo, rat
smiles,measurement,setting,value
"CCCCc1ccc(N=CNO)c(C)c1 [HET0016, N-Hydroxy-N′-(4-n-butyl-2-methylphenyl)formamidine]",stability,[1]; acidic pH,instability
same,aqueous solubility,[1]; neutral pH,poor aqueous solubility
same,solubility at 48 h,[2]; 15% HPβCD,0.453 ± 0.0633 mg/mL
same,solubility at 48 h,"[2]; distilled, deionized water",0.0342 ± 0.0312 mg/mL
same,brain concentration as % of plasma concentration,[3],less than 10%
same,ex vivo 20-HETE formation in microsomes of treated animals,[4],persistent inhibition
same,reduction in 20-HETE formation rate,[5]; HET0016 30 nM,~ 70%
same,"20-HETE formation rate, % of control incubation",[5]; with 10 minute pre-incubation,4.92 ± 0.19%
same,"20-HETE formation rate, % of control incubation",[5]; without pre-incubation,4.89 ± 0.46%
same,concentrations of HET0016 required for 20-HETE inhibition in the rat brain,[5]; in vitro,30 to 90 nM
same,need for metabolic activation to inhibit 20-HETE formation,[5]; pre-incubation versus no pre-incubation,does not require metabolic activation
same,mechanism of inhibition of 20-HETE formation,"[5]; rat brain cortical microsomes, 24 nM HET0016, arachidonic acid up to 120 μM",non-competitive inhibitor; also recorded: non-competitive inhibition
same,time 20-HETE tissue concentrations remained significantly reduced,[6]; 1 mg/kg iv,60 min
same,time of return of 20-HETE to control levels,[6]; 1 mg/kg iv,≤ 24 h
same,time to reduction of brain 20-HETE after administration,[6]; 1 mg/kg iv,≤ 5 min
same,20-HETE concentration recovery (of control),"[6]; 1 mg/kg iv, 180 minutes",70%
same,20-HETE concentrations in brain tissue of treated animals (chromatograms),[6]; data not shown,near or below the limits of detection
same,rat brain 20-HETE concentration after dosing,"[6]; single iv dose 1 mg/kg, HPβCD formulation, from 289 pmol/g",91 pmol/g
